According to ChEMBL document CHEMBL4689842, “EUbOPEN Chemogenomics Library wave 1” (2021):

System: HEK-293T
Experiment: Multiplex assay against HEK293T;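 for Population Tubulin-Different-Phenotype (%): share of the cells with healthy nuclei that show this phenotype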
Format: toxicity, cell-based
Conditions: human
How it was run: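 Cells stained live at seeding with Hoechst33342, BioTracker Green Microtubule Cytoskeleton Dye, MitoTracker Red and Annexin V Alexa Fluor 680 were imaged on a CQ1 microscope at 37°C and 5% CO2 after compound addition. Their classification by CellPathfinder machine-learning gating ran from Hoechst high-intensity objects versus normal cells, to healthy, pyknosed or fragmented nuclei among normal cells, to mitotic or apoptotic among pyknosed cells. Tubulin, mitochondrial-mass and membrane-permeability phenotypes are per cents of healthy-nucleus cells.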

[1] = 12 h, 1 µM, compound concentration 1 uM, replicate 1
[2] = 12 h, 1 µM, compound concentration 1 uM, replicate 2
[3] = 12 h, 10 µM, compound concentration 10 uM, replicate 1
[4] = 12 h, 10 µM, compound concentration 10 uM, replicate 2
[5] = 24 h, 1 µM, compound concentration 1 uM, replicate 1
[6] = 24 h, 1 µM, compound concentration 1 uM, replicate 2
[7] = 24 h, 10 µM, compound concentration 10 uM, replicate 1
[8] = 24 h, 10 µM, compound concentration 10 uM, replicate 2
[9] = 48 h, 1 µM, compound concentration 1 uM, replicate 1
[10] = 48 h, 1 µM, compound concentration 1 uM, replicate 2
[11] = 48 h, 10 µM, compound concentration 10 uM, replicate 1
[12] = 48 h, 10 µM, compound concentration 10 uM, replicate 2

CC(C)Oc1ccccc1C(=O)Nc1ccccc1C(=O)Nc1cccc(S(=O)(=O)C(F)(F)F)c1
Population Apoptotic (%) [1]: 64% | Population Fragmented Nuclei (%) [1]: 10% | Population Healthy Nuclei (%) [1]: 41% | Population Hoechst High Intensity Objects (%) [1]: 14% | Population Membrane Permeable-Phenotype (%) [1]: 3% | Population Mitochondria Different-Phenotype (%) [1]: 90% | Population Mitotic Cells (%) [1]: 35% | Population Normal (%) [1]: 85% | Population Pyknosed Nuclei (%) [1]: 47% | Population Tubulin-Different-Phenotype (%) [1]: 77% | Total Cell Count [1]: 237 | Population Apoptotic (%) [2]: 34% | Population Fragmented Nuclei (%) [2]: 7% | Population Healthy Nuclei (%) [2]: 37% | Population Hoechst High Intensity Objects (%) [2]: 6% | Population Membrane Permeable-Phenotype (%) [2]: 8% | Population Mitochondria Different-Phenotype (%) [2]: 58% | Population Mitotic Cells (%) [2]: 65% | Population Normal (%) [2]: 93% | Population Pyknosed Nuclei (%) [2]: 55% | Population Tubulin-Different-Phenotype (%) [2]: 76% | Total Cell Count [2]: 214 | Population Fragmented Nuclei (%) [3]: 11% | Population Healthy Nuclei (%) [3]: 31% | Population Hoechst High Intensity Objects (%) [3]: 13% | Population Membrane Permeable-Phenotype (%) [3]: 6% | Population Mitochondria Different-Phenotype (%) [3]: 91% | Population Mitotic Cells (%) [3]: 34% | Population Normal (%) [3]: 87% | Population Pyknosed Nuclei (%) [3]: 57% | Population Tubulin-Different-Phenotype (%) [3]: 87% | Total Cell Count [3]: 300 | Population Apoptotic (%) [4]: 66% | Population Fragmented Nuclei (%) [4]: 7% | Population Healthy Nuclei (%) [4]: 21% | Population Hoechst High Intensity Objects (%) [4]: 4% | Population Membrane Permeable-Phenotype (%) [4]: 9% | Population Mitochondria Different-Phenotype (%) [4]: 71% | Population Mitotic Cells (%) [4]: 33% | Population Normal (%) [4]: 95% | Population Pyknosed Nuclei (%) [4]: 71% | Population Tubulin-Different-Phenotype (%) [4]: 83% | Total Cell Count [4]: 206 | Population Apoptotic (%) [5]: 64% | Population Fragmented Nuclei (%) [5]: 16% | Population Healthy Nuclei (%) [5]: 44% | Population Hoechst High Intensity Objects (%) [5]: 14% | Population Membrane Permeable-Phenotype (%) [5]: 0% | Population Mitochondria Different-Phenotype (%) [5]: 90% | Population Mitotic Cells (%) [5]: 35% | Population Normal (%) [5]: 85% | Population Pyknosed Nuclei (%) [5]: 38% | Population Tubulin-Different-Phenotype (%) [5]: 67% | Total Cell Count [5]: 263 | Population Apoptotic (%) [6]: 42% | Population Fragmented Nuclei (%) [6]: 8% | Population Healthy Nuclei (%) [6]: 50% | Population Hoechst High Intensity Objects (%) [6]: 3% | Population Membrane Permeable-Phenotype (%) [6]: 3% | Population Mitochondria Different-Phenotype (%) [6]: 66% | Population Mitotic Cells (%) [6]: 58% | Population Normal (%) [6]: 96% | Population Pyknosed Nuclei (%) [6]: 41% | Population Tubulin-Different-Phenotype (%) [6]: 83% | Total Cell Count [6]: 253 | Population Apoptotic (%) [7]: 61% | Population Fragmented Nuclei (%) [7]: 18% | Population Healthy Nuclei (%) [7]: 31% | Population Hoechst High Intensity Objects (%) [7]: 11% | Population Membrane Permeable-Phenotype (%) [7]: 4% | Population Mitochondria Different-Phenotype (%) [7]: 94% | Population Mitotic Cells (%) [7]: 38% | Population Normal (%) [7]: 88% | Population Pyknosed Nuclei (%) [7]: 49% | Population Tubulin-Different-Phenotype (%) [7]: 77% | Total Cell Count [7]: 332 | Population Apoptotic (%) [8]: 78% | Population Fragmented Nuclei (%) [8]: 7% | Population Healthy Nuclei (%) [8]: 25% | Population Hoechst High Intensity Objects (%) [8]: 3% | Population Membrane Permeable-Phenotype (%) [8]: 9% | Population Mitochondria Different-Phenotype (%) [8]: 84% | Population Mitotic Cells (%) [8]: 21% | Population Normal (%) [8]: 96% | Population Pyknosed Nuclei (%) [8]: 67% | Population Tubulin-Different-Phenotype (%) [8]: 81% | Total Cell Count [8]: 217 | Population Apoptotic (%) [9]: 63% | Population Fragmented Nuclei (%) [9]: 19% | Population Healthy Nuclei (%) [9]: 43% | Population Hoechst High Intensity Objects (%) [9]: 16% | Population Membrane Permeable-Phenotype (%) [9]: 2% | Population Mitochondria Different-Phenotype (%) [9]: 66% | Population Mitotic Cells (%) [9]: 36% | Population Normal (%) [9]: 83% | Population Pyknosed Nuclei (%) [9]: 36% | Population Tubulin-Different-Phenotype (%) [9]: 50% | Total Cell Count [9]: 286 | Population Apoptotic (%) [10]: 25% | Population Fragmented Nuclei (%) [10]: 6% | Population Healthy Nuclei (%) [10]: 73% | Population Hoechst High Intensity Objects (%) [10]: 5% | Population Membrane Permeable-Phenotype (%) [10]: 3% | Population Mitochondria Different-Phenotype (%) [10]: 46% | Population Mitotic Cells (%) [10]: 74% | Population Normal (%) [10]: 94% | Population Pyknosed Nuclei (%) [10]: 19% | Population Tubulin-Different-Phenotype (%) [10]: 74% | Total Cell Count [10]: 393 | Population Apoptotic (%) [11]: 59% | Population Fragmented Nuclei (%) [11]: 35% | Population Healthy Nuclei (%) [11]: 30% | Population Hoechst High Intensity Objects (%) [11]: 13% | Population Membrane Permeable-Phenotype (%) [11]: 3% | Population Mitochondria Different-Phenotype (%) [11]: 89% | Population Mitotic Cells (%) [11]: 40% | Population Normal (%) [11]: 86% | Population Pyknosed Nuclei (%) [11]: 34% | Population Tubulin-Different-Phenotype (%) [11]: 50% | Total Cell Count [11]: 401 | Population Apoptotic (%) [12]: 58% | Population Fragmented Nuclei (%) [12]: 16% | Population Healthy Nuclei (%) [12]: 26% | Population Hoechst High Intensity Objects (%) [12]: 5% | Population Membrane Permeable-Phenotype (%) [12]: 15% | Population Mitochondria Different-Phenotype (%) [12]: 64% | Population Mitotic Cells (%) [12]: 41% | Population Normal (%) [12]: 94% | Population Pyknosed Nuclei (%) [12]: 56% | Population Tubulin-Different-Phenotype (%) [12]: 79% | Total Cell Count [12]: 251
